This note sets out measurements from ChEMBL document CHEMBL1128385, “Three-dimensional quantitative structure-activity relationships of somatostatin analogues. 1. Comparative molecular field analysis of growth hormone release-inhibiting potencies” (J Med Chem, 1995).

Where a SMILES comes first, the peptide text is derived from it. Bridges are numbered along the chain shown (N, C = ends). [ ]: non-standard residue; d: D form. Phe(4-Cl) = N[C@@H](Cc1ccc(Cl)cc1)C(=O)O; dPhe(4-Cl) = N[C@H](Cc1ccc(Cl)cc1)C(=O)O; 2Nal = N[C@@H](Cc1ccc2ccccc2c1)C(=O)O; Abu = CC[C@H](N)C(=O)O

The test is filed under the species Rattus norvegicus. Nature of the test: In vitro GH release inhibiting potency on anterior pitutaries from adult male rats, relative to somatostatin. The test is classed as functional. Summed up:
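Rat anterior pituitary cells (adult males, 200-250 g), trypsin/DNase dispersed, plated 2 × 10^5 cells/well, cultured 96 h at 37 °C in serum-supplemented DMEM. After washing, cells were pulsed 3 h at 37 °C with 1 nM GRF(1-29)NH2 ± graded analogue doses in medium 199/1% BSA, quadruplicate wells. Medium GH was measured by double-antibody RIA. Potency relative to somatostatin (=1.0) came from four-point assay (mean of ≥3 experiments) or IC50 comparison.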
For `CC(C)C1NC(=O)[C@H](CCCCN)NC(=O)C(Cc2c[nH]c3ccccc23)NC(=O)[C@H](Cc2ccc(O)cc2)NC(=O)C(C)N(C)C(=O)[C@H](Cc2ccccc2)NC1=O` (single isomer, unassigned), the GHI was 0.02.
As for `CC(C)[C@H](NC(=O)[C@H](CCCCN)NC(=O)[C@@H](Cc1c[nH]c2ccccc12)NC(=O)[C@H](Cc1ccc(O)cc1)NC(=O)[C@H](C)NC(=O)[C@H](N)Cc1ccc(Cl)cc1)C(=O)N[C@@H](C)C(=O)N[C@@H](Cc1ccc2ccccc2c1)C(N)=O` (H-[dPhe(4-Cl)]AY[dW]KVA[2Nal]-NH2), the figure is 45; as for `CC1NC(=O)[C@H]([C@@H](C)O)NC(=O)C(CCCCN)NC(=O)[C@@H](Cc2c[nH]c3ccccc23)NC(=O)C(Cc2ccccc2)NC(=O)[C@@H]2CCCN2C1=O` (single isomer, unassigned; 61), 500.
`C[C@@H]1NC(=O)[C@H]([C@@H](C)O)NC(=O)C(CCCCN)NC(=O)[C@@H](Cc2c[nH]c3ccccc23)NC(=O)C(Cc2ccccc2)NC(=O)[C@H]2CCCN2C1=O` (single isomer, unassigned) came in with a GHI of 166.
`CC(C)[C@@H]1NC(=O)[C@H](CCCCN)NC(=O)[C@@H](Cc2c[nH]c3ccccc23)NC(=O)[C@H](Cc2ccc(O)cc2)NC(=O)[C@H](NC(=O)[C@H](N)Cc2ccccc2)CSSC[C@@H](C(=O)N[C@@H](Cc2ccc3ccccc3c2)C(=O)O)NC1=O` gave a GHI of 0.06.
As for `C[C@@H](O)[C@@H]1NC(=O)[C@H](CCCCN)NC(=O)[C@H](Cc2c[nH]c3ccc(F)cc23)NC(=O)[C@H](Cc2ccccc2)NC(=O)[C@H](Cc2ccccc2)NC(=O)CCCCCCNC(=O)[C@H](Cc2ccccc2)NC1=O` (stereo in doubt), the figure is 6.7.
To `CC(C)[C@H](NC(=O)[C@H](CCCCN)NC(=O)[C@@H](Cc1c[nH]c2ccccc12)NC(=O)[C@H](Cc1ccc(O)cc1)NC(=O)[C@H](Cc1ccccc1)NC(=O)[C@H](N)Cc1ccccc1)C(=O)N[C@@H](Cc1ccccc1)C(=O)N[C@H](C(N)=O)[C@@H](C)O` (H-[dF]FY[dW]KVFT-NH2) belongs 111; to `C[C@@H](O)[C@@H]1NC(=O)C(CCCCN)NC(=O)[C@@H](Cc2c[nH]c3ccccc23)NC(=O)C(Cc2ccc(O)cc2)NC(=O)[C@@H]2CCCN2C(=O)C(Cc2ccccc2)NC1=O` (single isomer, unassigned), 0.07.
In turn, `CC(C)[C@@H]1NC(=O)[C@H](CCCCN)NC(=O)[C@@H](Cc2c[nH]c3ccccc23)NC(=O)[C@H](Cc2ccc(O)cc2)NC(=O)[C@@H](NC(=O)[C@H](N)Cc2ccc3ccccc3c2)CSSC[C@@H](C(=O)N[C@H](C(N)=O)[C@@H](C)O)NC1=O` showed a GHI of 0.83.
Take `C[C@@H](O)[C@@H]1NC(=O)[C@H](CCCN)NC(=O)[C@@H](Cc2c[nH]c3ccccc23)NC(=O)[C@H](Cc2ccccc2)NC(=O)[C@H](Cc2ccccc2)NC(=O)CCCCCCNC(=O)[C@H](Cc2ccccc2)NC1=O` (stereo in doubt): the GHI was 20.
Consider `C[C@@H](O)[C@@H]1NC(=O)C(CCCCN)NC(=O)[C@@H](Cc2c[nH]c3ccccc23)NC(=O)C(Cc2ccccc2)NC(=O)[C@@H]2CCCN2C(=O)[C@@H]2CCCN2C1=O` (single isomer, unassigned), for which the GHI stood at 125.
On to `C[C@@H](O)[C@@H]1NC(=O)C(CCCCN)NC(=O)[C@@H](Cc2c[nH]c3ccccc23)NC(=O)C(Cc2ccccc2)NC(=O)[C@H](Cc2ccccc2)NC(=O)C(Cc2ccccc2)NC1=O` (single isomer, unassigned), for which the GHI was found to be 3.71.
To `CC(C)[C@@H]1NC(=O)C(CCCCN)NC(=O)[C@@H](Cc2c[nH]c3ccccc23)NC(=O)C(Cc2ccccc2)NC(=O)[C@@H]2CCCN2C(=O)C(Cc2ccccc2)NC1=O` (single isomer, unassigned) belongs 0.29; to `C[C@@H](O)[C@@H]1NC(=O)[C@H](CCCCN)NC(=O)[C@@H](Cc2c[nH]c3ccccc23)NC(=O)[C@H](Cc2ccc(F)cc2)NC(=O)[C@H](Cc2ccccc2)NC(=O)CCCCCCNC(=O)[C@H](Cc2ccccc2)NC1=O` (stereo in doubt), 20.
As to `C[C@@H](O)[C@H](NC(=O)[C@H](Cc1ccccc1)NC(=O)[C@@H](NC(=O)[C@H](CCCCN)NC(=O)[C@@H](Cc1c[nH]c2ccccc12)NC(=O)[C@H](Cc1ccc(O)cc1)NC(=O)[C@H](Cc1ccc(Cl)cc1)NC(=O)[C@H](N)Cc1ccccc1)[C@@H](C)O)C(N)=O` (H-[dF][Phe(4-Cl)]Y[dW]KTFT-NH2), the GHI amounted to 3.4.
`C[C@@H](O)[C@H](NC(=O)[C@@H]1CSSC[C@H](NC(=O)[C@H](N)Cc2ccc3ccccc3c2)C(=O)N[C@@H](Cc2ccc(O)cc2)C(=O)N[C@H](Cc2c[nH]c3ccccc23)C(=O)N[C@@H](CCCCN)C(=O)N[C@@H]([C@@H](C)O)C(=O)N1)C(N)=O` displayed a GHI of 0.19.
As for `CC(C)C[C@@H]1NC(=O)[C@H](Cc2ccccc2)NC(=O)CCCCCCNC(=O)[C@H](Cc2ccccc2)NC(=O)[C@H]([C@@H](C)O)NC(=O)[C@H](CCCCN)NC(=O)[C@@H](Cc2c[nH]c3ccccc23)NC1=O` (stereo in doubt), the figure is 1.05; as for `CN[C@H](C)C(=O)N[C@@H](Cc1ccc(O)cc1)C(=O)N[C@H](Cc1c[nH]c2ccccc12)C(=O)N[C@@H](CCCCN)C(=O)N[C@H](C(=O)N[C@@H](Cc1ccccc1)C(N)=O)C(C)C`, 20000.
`CC(C)[C@@H]1NC(=O)[C@H](CCCCN)NC(=O)[C@@H](Cc2c[nH]c3ccccc23)NC(=O)[C@H](Cc2ccc(O)cc2)NC(=O)[C@H](NC(=O)[C@H](N)Cc2ccc3ccccc3c2)CSSC[C@@H](C(=O)N[C@@H](Cc2ccc3ccccc3c2)C(=O)O)NC1=O` came in with a GHI of 1.12.
As for `COc1ccc2[nH]cc(C[C@@H]3NC(=O)[C@H](Cc4ccccc4)NC(=O)[C@H](Cc4ccccc4)NC(=O)CCCCCCNC(=O)[C@H](Cc4ccccc4)NC(=O)[C@H]([C@@H](C)O)NC(=O)[C@H](CCCCN)NC3=O)c2c1` (stereo in doubt), the figure is 50.
For `C[C@@H](O)[C@@H]1NC(=O)[C@H](CCCCN)NC(=O)[C@H](Cc2c[nH]c3cc(F)ccc23)NC(=O)[C@H](Cc2ccccc2)NC(=O)[C@H](Cc2ccccc2)NC(=O)CCCCCCNC(=O)[C@H](Cc2ccccc2)NC1=O` (stereo in doubt), the GHI was 2.4.
Compound `C[C@@H](O)[C@@H]1NC(=O)[C@H](CCCCN)NC(=O)[C@H](Cc2c[nH]c3ccc(Br)cc23)NC(=O)[C@H](Cc2ccccc2)NC(=O)[C@H](Cc2ccccc2)NC(=O)CCCCCCNC(=O)[C@H](Cc2ccccc2)NC1=O` (stereo in doubt) yielded a GHI of 50.
`NCCCCC1NC(=O)[C@@H](Cc2c[nH]c3ccccc23)NC(=O)C(Cc2ccccc2)NC(=O)[C@@H]2CCCN2C(=O)C(Cc2ccccc2)NC(=O)[C@H](CO)NC1=O` (single isomer, unassigned) displayed a GHI of 0.71.
To `CC[C@@H]1NC(=O)[C@H](CCCCN)NC(=O)[C@@H](Cc2c[nH]c3ccccc23)NC(=O)[C@H](Cc2ccc(O)cc2)NC(=O)[C@@H](NC(=O)[C@H](N)Cc2ccccc2)CSSC[C@@H](C(=O)N[C@@H](Cc2ccc3ccccc3c2)C(N)=O)NC1=O` (H-[dF]CY[dW]K[Abu]C[2Nal]-NH2; disulfide 2-7) belongs 0.03; to `CC(C)[C@H](NC(=O)[C@H](CCCCN)NC(=O)[C@@H](Cc1c[nH]c2ccccc12)NC(=O)[C@H](Cc1ccc(O)cc1)NC(=O)[C@H](Cc1ccc(Cl)cc1)NC(=O)[C@H](N)Cc1ccccc1)C(=O)N[C@@H](Cc1ccccc1)C(=O)N[C@H](C)C(N)=O`, 4000; to `CC1NC(=O)[C@H]([C@@H](C)O)NC(=O)C(CCCCN)NC(=O)[C@@H](Cc2c[nH]c3ccccc23)NC(=O)C(Cc2ccccc2)NC(=O)[C@@H]2CCCN2C1=O` (single isomer, unassigned; 58), 16.7.
Take `CC(C)[C@H](NC(=O)[C@H](CCCCN)NC(=O)[C@@H](Cc1c[nH]c2ccccc12)NC(=O)[C@H](Cc1ccc(O)cc1)NC(=O)[C@H](Cc1ccc(Cl)cc1)NC(=O)[C@H](N)Cc1ccccc1)C(=O)N[C@@H](Cc1ccccc1)C(=O)N[C@H](C(N)=O)[C@@H](C)O` (H-[dF][Phe(4-Cl)]Y[dW]KVFT-NH2): the GHI was 17.
Consider `CC1NC(=O)[C@@H]2CCCN2C(=O)C(Cc2ccccc2)NC(=O)[C@H]([C@@H](C)O)NC(=O)C(CCCCN)NC(=O)[C@@H](Cc2c[nH]c3ccccc23)NC1=O` (single isomer, unassigned), for which the GHI came out at 5.
Regarding `C[C@@H](O)[C@@H]1NC(=O)[C@H](CCCCN)NC(=O)[C@@H](Cc2c[nH]c3ccccc23)NC(=O)[C@H](Cc2c[nH]c3ccccc23)NC(=O)[C@H](Cc2ccccc2)NC(=O)CCCCCCNC(=O)[C@H](Cc2ccccc2)NC1=O` (stereo in doubt), the GHI came out at 16.7.
For `CC(C)C1NC(=O)[C@H](CCCCN)NC(=O)[C@@H](Cc2c[nH]c3ccccc23)NC(=O)C(Cc2ccc(O)cc2)NC(=O)CCSSCC(C(=O)N[C@@H](Cc2ccccc2)C(N)=O)NC1=O` (single isomer, unassigned), the GHI stood at 23.
`CC[C@@H]1NC(=O)[C@H](CCCCN)NC(=O)C(Cc2c[nH]c3ccccc23)NC(=O)[C@H](Cc2ccc(O)cc2)NC(=O)[C@@H]2Cc3ccccc3CN2C(=O)[C@H](Cc2ccccc2)NC1=O` (single isomer, unassigned) displayed a GHI of 0.26.
Take `C[C@@H]1NC(=O)[C@H](Cc2ccccc2)NC(=O)CCCCCCNC(=O)[C@H](Cc2ccccc2)NC(=O)[C@H]([C@@H](C)O)NC(=O)[C@H](CCCCN)NC(=O)[C@@H](Cc2c[nH]c3ccccc23)NC1=O` (stereo in doubt): the GHI came out at 6.25.
In the case of `C[C@@H](O)[C@@H]1NC(=O)[C@H](CCCCN)NC(=O)[C@@H](Cc2c[nH]c3ccccc23)NC(=O)[C@H](Cc2ccc(O)cc2)NC(=O)[C@@H](NC(=O)[C@H](N)Cc2ccccc2)CSSC[C@@H](C(=O)N[C@@H](Cc2ccc3ccccc3c2)C(N)=O)NC1=O`, the GHI was determined as 0.05.
`C[C@@H](O)[C@@H]1NC(=O)[C@H](CCCN=C(N)N)NC(=O)[C@@H](Cc2c[nH]c3ccccc23)NC(=O)[C@H](Cc2ccccc2)NC(=O)[C@H](Cc2ccccc2)NC(=O)CCCCCCNC(=O)[C@H](Cc2ccccc2)NC1=O` (stereo in doubt) returned a GHI of 14.
